This excerpt belongs to a sample that is enriched for hits.
PGC1a Ac signal = raises PGC1a acetylation signal in U2OS cells; 350,000 compounds, 0.21% hits; activation, % at 15.6 µM; U2OS PGC1a acetylation AlphaScreen, overnight;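 active = every replicate reaching activation of at least 50%, whatever the mean replicate activation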;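 also: hits raise the AlphaScreen acetylation signal above neutral controls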
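detection = AlphaScreen lysate read | assay system = U2OS cells expressing flag-PGC1a plus GCN5 | input = 7000 cells/well | dosing = one concentration | times = compound overnight at 37 °C, each detection step 1 h RT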
Numbers stand for hits; - = inactive.

SMILES | PGC1a Ac signal
CCCCOc1ccc(/C=C/C(=O)OCC(=O)c2c(N)n(C)c(=O)n(C)c2=O)cc1OCC | -
CCCCCCNC(=O)O[C@@]12CN(S(=O)(=O)c3ccc(C)cc3)C[C@]1(O)Cn1c(=O)n(CCCCCC)c(=O)n1C2 | -
CC1=C(C(N)=O)C(c2ccccc2)n2nc(-c3ccncc3)nc2N1 (centres undefined) | 59.8
COc1ccc2c3c([nH]c2c1)[C@@H](CO)N(C(=O)c1ccccc1)CC31CCN(S(=O)(=O)c2cccs2)CC1 | -
COc1ccccc1OCCn1cc(/C=N/NC(=O)c2ccncc2)c2ccccc21 | -
Clc1ccccc1CN(Cc1ccco1)Cc1nnnn1C1CCCC1 | 132.4
C#CCN1[C@H](/C=C/C2CC2)[C@H](Cc2ccccc2)OC(=O)[C@@H]1[C@@H]1N[C@@H](C(=O)OC)C(C)(C)S1 | -
COc1cccc(-c2ccc(C3[C@@H]4CN(S(=O)(=O)c5cccc(OC)c5)C[C@H]3N4)cc2)c1 (some centres undefined) | 57
O=C1/C(=C\c2ccc(Cl)c(Cl)c2)CN(C(=O)CCN2CCOCC2)C/C1=C/c1ccc(Cl)c(Cl)c1 | -
Cc1ccccc1-c1ccc(C2[C@@H]3CN(C(=O)Nc4cccc(F)c4)C[C@H]2N3)cc1 (some centres undefined) | 56
O=C(O)c1ccc(N/N=C/C(Br)=C/c2ccccc2)cc1 | 54.0
C#CC(CC)(CC)NC(=O)c1ccc(Br)s1 | -
COc1cccc(S(=O)(=O)N(C)C[C@@H]2Oc3cc(C4=CCCC4)ccc3S(=O)(=O)N([C@H](C)CO)C[C@@H]2C)c1 | 59
CC(C(=O)N1CCc2ccccc2C1)N(c1ccccc1)S(C)(=O)=O (centres undefined) | -
O=C(CCN1CCc2ccccc2C(c2ccccc2)C1)c1ccc2c(c1)OCCO2 (centres undefined) | 69
Cc1ccc(S(=O)(=O)N(C)C[C@@H]2OCCCC[C@H](C)Oc3ccc(NS(C)(=O)=O)cc3C(=O)N([C@@H](C)CO)C[C@@H]2C)cc1 | -
CC(C)C#Cc1cnc2c(c1)C(=O)N([C@H](C)CO)C[C@H](C)[C@H](CN(C)C(=O)c1ccccn1)O2 | -
C[C@@H]1CN([C@H](C)CO)C(=O)c2cc(NS(C)(=O)=O)ccc2O[C@@H]1CN(C)S(=O)(=O)c1ccc(Cl)cc1 | -
CC1=CC(=O)C=C(C)C1=NOS(=O)(=O)c1ccccc1 | 61
Cc1cc(C)n(-c2ccc(Cl)c(C(=O)OCC(N)=O)n2)n1 | -
CC(=O)Nc1nc(C)c(Oc2ccc(Cl)cc2)c(=O)[nH]1 | -
Cc1ccc(C(=O)Nc2nc(=O)n(C(=O)CC(C)C)s2)cc1 | -
O=S(=O)(c1ccc(-c2ccccc2)cc1)N1C[C@@H]2N[C@H](C1)[C@@H]2c1ccc(-c2cccnc2)cc1 | -
CN1OC(COC(=O)c2ccccc2)CC1c1ccccc1 (centres undefined) | -
Cc1ccc(OCC(=O)N2CC(C)OC(C)C2)c([N+](=O)[O-])n1 (centres undefined) | -
SMILES | PGC1a Ac signal
CCOC(=O)C1=CC[C@@H](c2ccc(OC)cc2)N(S(=O)(=O)c2ccc(C)cc2)[C@H]1CC | 90
COc1ccc(S(=O)(=O)N[C@H]2CC[C@@H](CCNC(=O)c3ccccc3F)O[C@@H]2CO)cc1 | -
N#C/C(=C(/O)c1cc2ccccc2o1)c1nc2ccccc2s1 | -
COc1ccc2c(c1)c1nc3ccccc3nc1n2CC(=O)OC(C)C | -
Cc1cccc2cc(CN(Cc3ccc(F)cc3)Cc3nnnn3C3CCCC3)c(=O)[nH]c12 | -
C=C1C(=O)[C@]23C[C@H]1CCC2[C@@]1(C)C(C[C@@H]3O)[C@](C)(C(=O)OC)CC[C@@H]1O (some centres undefined) | -
Oc1ccc2ccccc2c1CN1CCCCC1 | 104
CCN1/C(=C/c2ccc3cccc(C)c3[n+]2CC)Sc2ccccc21 | 185
CCOC(=O)c1c(NC(=O)/C=C/C(=O)O)sc(C)c1-c1ccc(C(C)(C)C)cc1 | -
O=C(CSc1c(Cl)cccc1Cl)NC1CCCc2ccccc21 (centres undefined) | -
COc1cccc(-c2ccc(C3[C@@H]4CN(Cc5ccccn5)C[C@H]3N4)cc2)c1 (some centres undefined) | 56
CCOC(=O)C(=Cc1ccc(OCc2ccc([N+](=O)[O-])cc2)c(OC)c1)C(=O)OCC | -
NC(=O)c1sc2nc3c(c(-c4cccs4)c2c1N)CCCCC3 | -
Cc1cccc(S(=O)(=O)N2C[C@@H]3N[C@H](C2)C3c2ccc(-c3ccccc3C)cc2)c1 (some centres undefined) | 166
S=c1[nH]nc(-c2cc(-c3ccccc3)n[nH]2)n1/N=C/C(Br)=C/c1ccccc1 | 241
COc1ccc(CC2C(=O)NC(C)C(=O)N(C)C3Cc4ccc(cc4)Oc4cc(ccc4O)CC(C(=O)NC(C)C(=O)NC(C)C(=O)N2C)N(C)C3=O)cc1 (centres undefined) | -
CN(C)CCCNC(=O)CC1C[C@H](C(=O)N2CCCCC2)[C@@]2(CCc3ccccc3)c3[nH]c4ccccc4c3CCN2C1=O (some centres undefined) | 99
COC(=O)C(=Cc1ccc(OCc2ccc([N+](=O)[O-])cc2)c(OC)c1)C(=O)OC | -
O=C(CC1SC(=Nc2ccc3c(c2)OCCO3)NC1=O)Nc1ccc(F)cc1F (centres undefined) | 189
COc1c(O)cc(O)c2c(=O)cc(-c3ccccc3)oc12 | 64
C=C1CCN(c2ccc(C(=O)NCc3ccccc3)cc2[N+](=O)[O-])CC1 | -
CCCCS(=O)(=O)/C=C\C=C/S(=O)(=O)CCCC | -
CC1CN(c2oc(-c3cccs3)nc2C#N)CC(C)O1 (centres undefined) | -
COC(=O)COc1c(/C=C\c2nc(O)c([N+](=O)[O-])c(=O)[nH]2)cccc1OC | -
Cc1nc(C(C)N(C)Cc2nc(-c3ccc4c(c3)OCO4)no2)c(C)s1 (centres undefined) | -
SMILES | PGC1a Ac signal
O=C(CCSc1nnc(-c2ccc(O)cc2)o1)N1CCOCC1 | -
NC(=O)C1CCCCc2c1[nH]c1ccc(Cl)cc21 (centres undefined) | 664
CN1CCN(C(=O)CSc2nc(-c3cccs3)cc(-c3cccs3)c2C#N)CC1 | 61
CC(=O)Nc1ccc(Oc2sc(C(=O)c3ccccc3)c(N)c2C#N)cc1 | -
CCOC(=O)C(CC)(CC)C(=O)/C=C/c1ccc(Br)cc1 | -
Cc1ccccc1-c1nc(C(=O)NCC2CCCO2)cc2c1[nH]c1ccccc12 (centres undefined) | 61
COc1cccc(OC)c1NC(=O)C1CCCN1C(=O)NCc1ccccc1 (centres undefined) | -
Cn1cccc1CC(=O)N/N=C/c1cc([N+](=O)[O-])ccc1Cl | -
O=C(O)CCCC(=O)Nc1ccc(Br)cc1C(=O)O | 50
O=C(NC1CCCCCCC1O)c1ccccc1 (centres undefined) | -
CCOC(=O)c1ccc(NC(=O)CCS(=O)(=O)c2ccc(Br)s2)cc1 | 50
COC(=O)c1ccccc1N(C)S(=O)(=O)c1cc2c(cc1C)OCC(=O)N2 | -
CCOC(=O)N1CCN(C(=O)c2cc(S(=O)(=O)N3CCCC3)cn2C)CC1 | 74
COc1ccccc1C(=O)/C=C/c1ccc(N2CCCCC2)c([N+](=O)[O-])c1 | 187.3
COc1ccc(S(=O)(=O)N[C@@H]2CC[C@H](CCNC(=O)c3ccccc3F)O[C@H]2CO)cc1 | -
COc1cc(CN2[C@@H]3CNC[C@H]2C3c2ccc(-c3ccccc3)cc2)cc(OC)c1 (some centres undefined) | 52
O=C1C(Nc2ccccc2)=C/C(=N/S(=O)(=O)c2cccs2)c2ccccc21 | -
O=C1N(Cc2ccccc2)Cc2ccccc2[C@@H]2OC(c3ccc(OCCCO)cc3)=N[C@]12Cc1ccccc1 | 52
CO[C@H]1CN(C)C(=O)c2cc(NS(C)(=O)=O)ccc2OC[C@H](C)N(C(=O)NC(C)C)C[C@H]1C | -
CN(Cc1c(F)cccc1Cl)c1nnnn1-c1ccccc1 | -
CC1=C(Cl)C2=NS(=O)(=O)CCN2C=C1Cl | -

High-throughput results (PubChem)
